Laboratory results as given in ChEMBL document CHEMBL1145287, “Docking and 3-D QSAR studies on indolyl aryl sulfones. Binding mode exploration at the HIV-1 reverse transcriptase non-nucleoside binding site and design of highly active N-(2-hydroxyethyl)carboxamide and N-(2-hydroxyethyl)carbohydrazide derivatives” (J Med Chem, 2005).

Assays:
Conditions in all cases: Homo sapiens
MT4 [1] = assay: (§1) Concentration required for 50% protection of infected MT-4 cells from wtIIIB-HIV-1-induced cytopathogenicity was determined by the MTT method; type: functional, cell-based
In short: (§2)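 MT-4 cells (1 × 10⁴/well, RPMI 1640 + 10% FCS) exposed to serial compound dilutions (200 mM DMSO stock diluted in medium), infected with enough virus to give full cytopathicity by day 4; wt IIIB from H9/IIIB supernatant, Y181C and K103N–Y181C from NNRTI-selected passages.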

MT4 [2] = assay: Concentration required to achieve 50% protection of infected MT-4 cells from Y181C-HIV-1 strain; type: functional, cell-based; in short: as §2
C8166 [3] = assay: Concentration required to reduce the amount of p24 by 90% in wtIIIB-HIV-1-infected C8166 cells; type: functional
In short: (§3)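 Acute infection of C8166 cells (1 × 10⁴/well, RPMI 1640 with 10% FCS, 37 °C, 5% CO₂) by HIV-1 IIIB from persistently infected H9/IIIB supernatant, with a virus inoculum sized to cause complete cytopathicity at day 4, in the presence of serially diluted compound (DMSO stock diluted in medium). p24 antigen was measured by immunoenzymatic kit. Concentration giving 90% reduction of p24 reported.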

C8166 [4] = assay: Compound concentration required to reduce the amount of p24 by 90% in wtIIIBinfected C8166 cells; type: functional; in short: as §3
C8166 [5] = assay: Concentration required to reduce the amount of p24 by 90% in C8166 cells infected with an efavirenz-resistant strain EFVR; type: functional
In short: (§4)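 C8166 cells (1 × 10⁴/well) with serial compound dilutions (200 mM DMSO stock diluted in medium), infected with K103R/V179D/P225H virus selected from IIIB by passage in C8166 cells with efavirenz up to 2 μM (stock 3.0 × 10⁵ CCID₅₀/mL); 37 °C incubation; p24 measured by immunoenzymatic kit; value = concentration giving 90% p24 reduction.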

C8166 [6] = assay: Compound concentration required to reduce the amount of p24 by 90% in C8166 cells infected with an efavirenz-resistant strain EFVR carrying mutations K103R, V179D, and P225H; type: functional; in short: as §4
MT4 [7] = assay: Protection of infected MT-4 cells from wtIIIB-HIV-1-induced cytopathogenicity; type: functional, cell-based
In short: (§5)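 MT-4 cells (1 × 10⁴/well, RPMI 1640 with 10% FCS, 37 °C, 5% CO₂) were infected with HIV-1 IIIB (H9/IIIB supernatant) at an inoculum causing complete cytopathicity by day 4, across graded compound concentrations. Viability was read by MTT, with cytotoxicity run in parallel on mock-infected cells. Concentration giving 50% protection reported as the mean of three experiments.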

MT4 [8] = assay: Concentration required to achieve 50% protection of infected MT-4 cells from K103N-Y181C; type: functional, cell-based; in short: as §2
MT4 [9] = assay: Compound concentration required to achieve 50% protection of infected MT-4 cells from Y181C strain was determined by the MTT method; type: functional, cell-based; in short: as §2
MT4 [10] = assay: as §1; type: functional, cell-based; in short: as §5; remark: listed apart in the source
MT4 [11] = assay: Compound concentration required to achieve 50% protection of infected MT-4 cells from K103N-Y181C strain was determined by the MTT method; type: functional, cell-based; in short: as §2

Row | SMILES | EC50 (MT4 [7]) [nM] | other results
1 | Cc1cc(C)cc(S(=O)(=O)c2c(C(=O)NNCCO)[nH]c3ccc(Cl)cc23)c1 | 1 | EC50 (MT4 [1]): 1 nM; EC50 (MT4 [2]): 30 nM; EC90 (C8166 [3]): 6 nM; EC90 (C8166 [4]): 6 nM; EC90 (C8166 [5]): 200 nM; EC90 (C8166 [6]): 200 nM; EC50 (MT4 [8]): 10000 nM; EC50 (MT4 [9]): 30 nM; EC50 (MT4 [10]): 1 nM; EC50 (MT4 [11]): 10000 nM
2 | Cc1cccc(S(=O)(=O)c2c(C(=O)NNCCO)[nH]c3ccc(Cl)cc23)c1 |  | EC50 (MT4 [10]): 10 nM
3 | NC(=O)c1c(C=O)n(S(=O)(=O)c2ccccc2)c2ccc(Cl)cc12 | ≥ 200000 | 
4 | O=[N+]([O-])c1cc(Cl)ccc1S(=O)(=O)n1ccc2ccccc21 |  | EC50 (MT4 [10]): 15800 nM
5 | CCOC(=O)C(=O)c1cc2cc(Cl)ccc2n1S(=O)(=O)c1cc(Cl)ccc1N | 8300 | 
6 | NNC(=O)C(=O)c1cc2ccccc2n1S(=O)(=O)c1ccccc1 | > 200000 | 
7 | O=C1Nc2ccc(Cl)cc2[C@@](C#CC2CC2)(C(F)(F)F)O1 [EFAVIRENZ] |  | EC90 (C8166 [3]): 8 nM; EC90 (C8166 [4]): 8 nM; EC90 (C8166 [5]): 1800 nM; EC90 (C8166 [6]): 1800 nM; EC50 (MT4 [8]): 150 nM; EC50 (MT4 [11]): 150 nM
8 | NNC(=O)c1[nH]c2ccc(Cl)cc2c1Sc1ccc(F)cc1 | 5000 | 
9 | CC(C)c1ccc(Sc2c(C(N)=O)[nH]c3ccc(Cl)cc23)cc1 | 1900 | 
10 | CCOC(=O)c1[nH]c2ccc(Cl)cc2c1S(=O)(=O)c1cc(Cl)ccc1N | 1900 | 
11 | NC(=O)c1[nH]c2ccc(Cl)cc2c1S(=O)(=O)c1c(Cl)cccc1Cl | 100 | 
12 | NC(=O)C(=O)c1cc2ccccc2n1S(=O)(=O)c1ccccc1 | 15000 | 
13 | NNC(=O)c1[nH]c2ccc(Cl)cc2c1Sc1cc(Cl)ccc1N | > 13000 | 
14 | CC(=O)c1ccc2[nH]c(C(N)=O)c(S(=O)(=O)c3cc(C)cc(C)c3)c2c1 | 15 | 
15 | NC(=O)c1[nH]c2ccc(Cl)cc2c1S(=O)(=O)c1ccccc1 [L-737126] | 1 | EC50 (MT4 [2]): 20 nM; EC90 (C8166 [3]): 0.7 nM; EC90 (C8166 [5]): 900 nM; EC50 (MT4 [8]): 8000 nM
16 | NC(=O)c1[nH]c2ccccc2c1Sc1ccccc1 | 1400 | 
17 | CCOC(=O)C(=O)c1cc2ccccc2n1S(=O)(=O)c1ccc(Cl)cc1 | > 100000 | 
18 | NNC(=O)c1[nH]c2ccc(Cl)cc2c1S(=O)(=O)c1ccccc1 | 10 | 
19 | Cc1ccc(Sc2c(C(=O)NN)[nH]c3ccc(Cl)cc23)cc1 | 1500 | 
20 | CCOC(=O)C(=O)c1cc2ccccc2n1S(=O)(=O)c1cc(Cl)ccc1N | 1800 | 
21 | CCOC(=O)c1[nH]c2ccccc2c1Sc1ccccc1N | > 200000 | 

Row | SMILES | EC50 (MT4 [7]) [nM] | other results
22 | CCOC(=O)c1[nH]c2ccccc2c1Sc1ccccc1 | 1400 | 
23 | NC(=O)C(=O)c1cc2cc(Cl)ccc2n1S(=O)(=O)c1ccccc1 | 66600 | 
24 | NC(=O)c1[nH]c2ccccc2c1S(=O)(=O)c1cc(Cl)ccc1N | 300 | 
25 | CCOC(=O)C(=O)c1cc2cc(Cl)ccc2n1S(=O)(=O)c1ccc(Cl)cc1 | > 200000 | 
26 | NNC(=O)c1[nH]c2ccc(Cl)cc2c1Sc1ccccc1 | 550 | 
27 | Cc1ccc(S(=O)(=O)c2c(C(=O)NN)[nH]c3ccc(Cl)cc23)cc1 | 50 | 
28 | NC(=O)c1[nH]c2ccc(Cl)cc2c1Sc1cc(Cl)ccc1N | 1600 | 
29 | O=C(NCCO)c1[nH]c2ccc(Cl)cc2c1Sc1ccccc1 |  | EC50 (MT4 [10]): 129 nM
30 | NC(=O)c1[nH]c2ccc(Cl)cc2c1S(=O)(=O)c1ccc(Cl)cc1 | 11 | 
31 | Cc1ccc(S(=O)(=O)c2c(C(N)=O)[nH]c3ccc(Cl)cc23)cc1 | 3 | 
32 | NNC(=O)c1[nH]c2ccc(Cl)cc2c1S(=O)(=O)c1ccc(Cl)cc1 | 190 | 
33 | NC(=O)c1[nH]c2ccc(Cl)cc2c1Sc1ccc(Cl)cc1 | 3100 | 
34 | NC(=O)c1[nH]c2ccc(Cl)cc2c1S(=O)(=O)c1cc(Cl)ccc1N | 40 | 
35 | CCOC(=O)C(=O)c1cc2cc(Cl)ccc2n1S(=O)(=O)c1ccccc1 | > 200000 | 
36 | CCOC(=O)c1[nH]c2ccccc2c1S(=O)(=O)c1ccccc1 | 3700 | 
37 | Cc1ccc(Sc2c(C(=O)NNCCO)[nH]c3ccc(Cl)cc23)c(C)c1 |  | EC50 (MT4 [10]): 2290 nM
38 | O=Cc1cc2ccccc2n1S(=O)(=O)c1ccccc1 | > 150000 | 
39 | O=[N+]([O-])c1ccc(Cl)cc1S(=O)(=O)n1ccc2ccccc21 |  | EC50 (MT4 [10]): 3980 nM
40 | NC(=O)c1[nH]c2ccc(Cl)cc2c1Sc1ccccc1 | 20 | 
41 | CCOC(=O)C(=O)c1cc2ccccc2n1S(=O)(=O)c1ccccc1[N+](=O)[O-] | 1800 | 
